Data reported in ChEMBL document CHEMBL3124871, “Synthesis and pharmacological characterization of 1-benzyl-4-aminoindole-based thyroid hormone receptor β agonists” (Bioorg Med Chem, 2014).

Assays:
[1] = species: Homo sapiens; assay: Reduction in LDL-cholesterol in healthy human at 100 ug qd for 1 week; format: functional; design: scale not given: the % may be the effect or the level left
[2] = test system: Rattus norvegicus; assay: Reduction in plasma HDL-cholesterol in cholesterol-fed Sprague-Dawley rat at 30 mg/kg/day, po qd for 1 week measured 3 to 6 hrs post last dose (reference value: 22 +/- 6 mg/dl); format: functional
[3] = test system: Rattus norvegicus; assay: Toxicity in cholesterol-fed Sprague-Dawley rat assessed as heart weight at 30 mg/kg/day, po qd for 1 week measured 3 to 6 hrs post last dose (reference value: 1.14 +/- 0.12 g); format: organism-based; design: route oral; conditions: in vivo
[4] = test system: Rattus norvegicus; assay: Toxicity in cholesterol-fed Sprague-Dawley rat assessed as heart weight at 150 mg/kg/day, po qd for 1 week measured 3 to 6 hrs post last dose (reference value: 1.14 +/- 0.12 g); format: organism-based; design: route oral; conditions: in vivo
[5] = test system: HepG2; assay: Selectivity ratio of EC50 for human recombinant transfected in human HepG2 cells to EC50 for human recombinant TRbeta1 transfected in human HepG2; format: cell-based
[6] = test system: Rattus norvegicus; assay: Reduction in plasma free cholesterol in cholesterol-fed Sprague-Dawley rat at 30 mg/kg/day, po qd for 1 week measured 3 to 6 hrs post last dose (reference value: 36 +/- 9 mg/dl); format: functional
[7] = target: T1, Thyroid hormone receptor beta (Homo sapiens, UniProt P10828); assay: Displacement of [125I]-Triiodothyronine from human recombinant TRbeta1 ligand binding domain after 2 to 3 hrs by beta counting
T1 sequence (P10828 whole entry): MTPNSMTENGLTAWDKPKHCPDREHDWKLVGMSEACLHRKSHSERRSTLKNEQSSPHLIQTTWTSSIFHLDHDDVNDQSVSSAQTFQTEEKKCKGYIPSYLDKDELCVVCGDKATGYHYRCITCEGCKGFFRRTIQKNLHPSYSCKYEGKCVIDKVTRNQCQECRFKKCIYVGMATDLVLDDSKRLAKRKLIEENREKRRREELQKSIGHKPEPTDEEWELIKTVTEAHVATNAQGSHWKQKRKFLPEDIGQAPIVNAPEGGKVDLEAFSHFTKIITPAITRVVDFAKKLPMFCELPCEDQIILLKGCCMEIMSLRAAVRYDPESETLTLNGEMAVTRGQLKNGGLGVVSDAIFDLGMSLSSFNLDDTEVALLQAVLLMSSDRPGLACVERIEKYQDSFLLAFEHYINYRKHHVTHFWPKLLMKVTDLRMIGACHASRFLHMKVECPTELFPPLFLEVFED

[8] = target: T1, Thyroid hormone receptor beta; assay: Agonist activity at human recombinant TRbeta1 transfected in human HepG2 cells after 8 to 10 hrs by alkaline phosphatase reporter gene assay; format: cell-based
[9] = test system: Rattus norvegicus; assay: Toxicity in cholesterol-fed Sprague-Dawley rat assessed as TSH level at 150 mg/kg/day, po qd for 1 week measured 3 to 6 hrs post last dose (reference value: 3.0 +/- 1.0 uIU/ml); format: organism-based; design: route oral; conditions: in vivo
[10] = test system: CV-1; assay: Selectivity ratio of EC50 for human recombinant transfected in CV-1 cells to EC50 for human recombinant TRbeta1 transfected in CV-1 cells; format: cell-based
Method in brief: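 CV-1 monkey kidney cells grown in DMEM with 10% FBS for 24 h at 37 °C and 5% CO2. Transfected (FuGENE) with hTRα1 or hTRβ1 plus a SEAP reporter for 24 h, then exposed to T3 or test compound for 8-10 h. SEAP was read as A405 of p-nitrophenol (pH 9.8, 30 min, RT). EC50 was set against T3 max = 100%; mean of four experiments; α/β ratio of EC50s.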

[11] = test system: Rattus norvegicus; assay: Reduction in plasma LDL-cholesterol in cholesterol-fed Sprague-Dawley rat at 30 mg/kg/day, po qd for 1 week measured 3 to 6 hrs post last dose (reference value: 51 +/- 15 mg/dl); format: functional
[12] = test system: Rattus norvegicus; assay: Toxicity in cholesterol-fed Sprague-Dawley rat assessed as TSH level at 30 mg/kg/day, po qd for 1 week measured 3 to 6 hrs post last dose (reference value: 3.0 +/- 1.0 uIU/ml); format: organism-based; design: route oral; conditions: in vivo
[13] = target: T1, Thyroid hormone receptor beta; assay: Agonist activity at human recombinant TRbeta1 transfected in CV-1 cells after 8 to 10 hrs by alkaline phosphatase reporter gene assay; format: cell-based
[14] = test system: Rattus norvegicus; assay: Toxicity in cholesterol-fed Sprague-Dawley rat assessed as heart rate at 30 mg/kg/day, po qd for 1 week measured 3 to 6 hrs post last dose (reference value: 383.0 +/- 26.7 bpm); format: organism-based; design: route oral; conditions: in vivo
[15] = test system: Rattus norvegicus; assay: Reduction in plasma total cholesterol in cholesterol-fed Sprague-Dawley rat at 30 mg/kg/day, po qd for 1 week measured 3 to 6 hrs post last dose (reference value: 190 +/- 49 mg/dl); format: functional
[16] = test system: Rattus norvegicus; assay: Toxicity in cholesterol-fed Sprague-Dawley rat assessed as total T4 level at 150 mg/kg/day, po qd for 1 week measured 3 to 6 hrs post last dose (reference value: 3.8 +/- 0.9 ug/dl); format: organism-based; design: route oral; conditions: in vivo
[17] = test system: Rattus norvegicus; assay: Toxicity in cholesterol-fed Sprague-Dawley rat assessed as heart rate at 150 mg/kg/day, po qd for 1 week measured 3 to 6 hrs post last dose (reference value: 383.0 +/- 26.7 bpm); format: organism-based; design: route oral; conditions: in vivo
[18] = test system: Rattus norvegicus; assay: Reduction in plasma triglyceride level in cholesterol-fed Sprague-Dawley rat at 30 mg/kg/day, po qd for 1 week measured 3 to 6 hrs post last dose (reference value: 62 +/- 25 mg/dl); format: functional
[19] = target: T2, Thyroid hormone receptor alpha (Homo sapiens, UniProt P10827); assay: Displacement of [125I]-Triiodothyronine from human recombinant TRalpha1 ligand binding domain after 2 to 3 hrs by beta counting
T2 sequence (P10827 whole entry): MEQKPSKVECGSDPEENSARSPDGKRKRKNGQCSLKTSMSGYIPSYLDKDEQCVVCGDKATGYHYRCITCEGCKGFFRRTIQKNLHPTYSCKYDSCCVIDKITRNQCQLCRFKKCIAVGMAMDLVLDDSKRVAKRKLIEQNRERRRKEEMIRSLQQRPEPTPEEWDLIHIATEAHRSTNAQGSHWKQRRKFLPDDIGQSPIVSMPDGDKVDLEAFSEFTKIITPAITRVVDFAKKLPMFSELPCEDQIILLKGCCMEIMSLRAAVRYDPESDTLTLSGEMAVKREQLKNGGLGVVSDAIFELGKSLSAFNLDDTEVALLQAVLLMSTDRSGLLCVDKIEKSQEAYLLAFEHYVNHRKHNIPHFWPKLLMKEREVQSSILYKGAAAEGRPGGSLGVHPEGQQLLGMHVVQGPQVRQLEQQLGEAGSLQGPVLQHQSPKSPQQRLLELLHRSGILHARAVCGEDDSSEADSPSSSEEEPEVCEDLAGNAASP

[20] = test system: Rattus norvegicus; assay: Toxicity in cholesterol-fed Sprague-Dawley rat assessed as total T4 level at 30 mg/kg/day, po qd for 1 week measured 3 to 6 hrs post last dose (reference value: 3.8 +/- 0.9 ug/dl); format: organism-based; design: route oral; conditions: in vivo
[21] = species: Homo sapiens; assay: Reduction in LDL-cholesterol in healthy human at 100 ug qd for 2 weeks; format: functional; design: scale not given: the % may be the effect or the level left
[22] = target: T2, Thyroid hormone receptor alpha; assay: Agonist activity at human recombinant TRalpha1 transfected in CV-1 cells after 8 to 10 hrs by alkaline phosphatase reporter gene assay; format: cell-based

SMILES	Ratio EC50 [5]	IC50 [7] [nM]	EC50 [8] [nM]	Ratio EC50 [10]	EC50 [13] [nM]	IC50 [19] [nM]	further results
CC(C)c1cc(Oc2c(Br)cc(NC(=O)CC(=O)O)cc2Br)ccc1O [EPROTIROME]	–	–	–	–	–	–	Activity [1]: 40%
Cc1cc2c(NC(=O)CC(=O)O)cccc2n1Cc1ccc(O)c(C(C)C)c1	16	230	220	4.5	1700	5200	Activity [2]: 23 mg/dL; Activity [3]: 1.13 g; Activity [4]: 1.24 g; Activity [6]: 19 mg/dL; Activity [9]: 0.9 uIU/ml; Activity [11]: 25 mg/dL; Activity [12]: 3.1 uIU/ml; Activity [14]: 403.2 bpm; Activity [15]: 111 mg/dL; Activity [16]: 1.7 µg/dL; Activity [17]: 415.8 bpm; Activity [18]: 44 mg/dL; Activity [20]: 2.8 µg/dL
CC(C)c1cc(Cn2ccc3c(NC(=O)C(=O)O)cccc32)ccc1O	2.2	–	550	2.7	1900	–	–
Cc1cc(OCC(=O)O)cc(C)c1Cc1ccc(O)c(C(C)C)c1 [SOBETIROME]	–	–	–	–	–	–	Activity [21]: 41%
Cc1c(C(=O)NCC(=O)O)c2ccccc2n1Cc1ccc(O)c(C(C)C)c1	–	1100	–	–	–	> 10000	–
Cc1cc2c(NC(=O)C(=O)O)cccc2n1Cc1ccc(O)c(C(C)C)c1	1.5	–	110	2.2	590	–	–
Cc1c(CCCCC(=O)O)c2ccccc2n1Cc1ccc(O)c(C(C)C)c1	–	1400	–	1.6	62	> 10000	EC50 [22]: 100 nM
